Screening results from PubChem BioAssay.
Thrombin inh – blocks human thrombin protease activity. AID 1046. inhibition, % at 5 µM. 0.26% of 220,000 active. alpha-thrombin, Boc-VPR-AMC fluorogenic substrate cleavage;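 active = inhibition at or above 40%; inactive = inhibition below 40%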;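 note: 0% = enzyme with no compound and 100% = wells without enzyme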
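System – human alpha-thrombin · Medium – pH 7.5 Tris (50 mM) with NaCl 150 mM, Tween 20 0.05% · Compound – single-point dosing at 5 µM, 0.2% DMSO · Incubation – enzyme reaction carried out at room temperature · Technique – fluorescence of released AMC, ex 355 nm, em 460 nm · Read-out basis – % inhibition of thrombin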
FXIIa inh 1536 – inhibitors of human coagulation factor XIIa; AID 800; purified FXIIa, Boc-QGR-AMC fluorogenic substrate, 2 h; 0.3% of 220,000 active; inhibition, % at 5 µM; P00748; in the data active = inhibition above about 40%;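 note: 0% = enzyme with no compound and 100% = blank without enzyme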
Target sequence (P00748 20-372 limits assumed): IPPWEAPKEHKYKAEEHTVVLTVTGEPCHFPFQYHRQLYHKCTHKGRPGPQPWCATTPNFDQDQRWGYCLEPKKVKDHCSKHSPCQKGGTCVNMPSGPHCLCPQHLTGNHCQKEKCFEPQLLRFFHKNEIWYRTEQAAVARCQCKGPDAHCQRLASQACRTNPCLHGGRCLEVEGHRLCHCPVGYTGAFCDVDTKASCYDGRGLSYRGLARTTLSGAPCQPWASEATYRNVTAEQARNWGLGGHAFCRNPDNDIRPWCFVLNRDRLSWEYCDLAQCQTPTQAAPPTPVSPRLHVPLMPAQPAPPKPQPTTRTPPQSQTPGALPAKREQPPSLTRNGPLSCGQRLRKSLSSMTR
Target sequence (P00748 373-615 limits assumed): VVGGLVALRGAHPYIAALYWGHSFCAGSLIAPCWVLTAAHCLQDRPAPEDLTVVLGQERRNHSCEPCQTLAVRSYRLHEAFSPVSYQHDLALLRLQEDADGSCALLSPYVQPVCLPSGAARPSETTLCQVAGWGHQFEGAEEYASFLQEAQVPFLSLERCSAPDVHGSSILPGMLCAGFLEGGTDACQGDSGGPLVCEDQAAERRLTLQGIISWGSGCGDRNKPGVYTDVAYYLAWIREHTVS
Calpain2 inh – inhibitors of pig calpain II; inhibition, % at 16 µM; AID 1236; 0.37% of 220,000 active; purified calpain II, fluorogenic peptide substrate, 30 min;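 active = inhibition above about 50%, limit read from the data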
hK5 inh – kallikrein 5 (human) inhibition | Q9Y337 | recombinant hK5, fluorogenic AMC substrate cleavage | inhibition, % at 5 µM | 0.59% of 210,000 active;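 active = inhibition of 40% or more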;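 note: 0% = enzyme controls without compound and 100% = no-enzyme blanks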
FXIa inh – inhibitors of human coagulation factor XIa. purified FXIa, Boc-Glu-Ala-Arg-AMC fluorogenic substrate. inhibition, % at 5 µM. 0.14% of 220,000 active. AID 798;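 active = inhibition of at least 40%; inactive = inhibition below 40%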;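 note: fluorescence of freed AMC excited at 355 nm; 0% = enzyme without compound and 100% = no enzyme blank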
An asterisk follows results filed as active; / = no result shown; ! = a repeat was not active. Compounds with a hit are over-represented: about 1.4% of the library has one in this group of screens.

SMILES	Thrombin inh	FXIIa inh 1536	Calpain2 inh	hK5 inh	FXIa inh
O=C(COc1ccc(S(=O)(=O)NC2CCCCC2)cc1)N1CCN(c2cccc(Cl)c2)CC1	0	14	-29	5	5
O=C(COC(=O)c1ccc(O)cc1)NCCCc1ccccc1	91*	43*	25	23	28
CCOc1cc(C(=O)Nn2cnnc2)cc(OCC)c1OCC	2	11	-5	3	-4
CCOCC(=O)Nc1ccc(S(=O)(=O)Nc2ncccn2)cc1	1	53*	19	1	25
O=C(NCCN1CCc2ccccc2C1)C1CC(=O)N(C2CCCC2)C1 (centres undefined)	0	73*	-1	2	5
Cc1ccc(S(=O)(=O)CCN2C=CC(C(F)(F)F)=NCC2)cc1	4	41*	13	34	21
CC(C)CCN(C(=O)Nc1ccccc1)C(C)c1cccs1 (centres undefined)	-9	3	51*	-9	0
O=C(CCCCCN1C(=O)c2cccc3cccc(c23)C1=O)NCc1cccnc1	-3	2	3	-1	-3
Cc1cc(C)cc(C(=O)N2CCC(C(N)=O)CC2)c1	-5	30	13	13	7
CSc1cccc(NC(=S)N(CCC(C)C)C(C)c2ccncc2)c1 (centres undefined)	-2	11	2	-4	-2
COc1ccc(S(=O)(=O)n2nc(OC(=O)c3cccs3)cc2N)cc1	18	19	27	78*	38
CC1CCCN(c2nc3ccsc3c(=O)s2)C1 (centres undefined)	-9	10	-7	-13	6
CC(=O)Nc1ccc(NC(=O)C(C)OC(=O)C2CCN(S(=O)(=O)c3cccs3)CC2)cc1 (centres undefined)	-12	-1	-2	-2	-4
O=C(O)CCCC(=O)N1N=C(c2ccccc2)CC1c1cccs1 (centres undefined)	7	25	11	24	49*
COc1cccc(C(=O)Nc2cccc(C(C)=O)c2)c1	-4	8	23	-9	8
Cc1ccc(S(=O)(=O)NC(=O)N2CCC(C)CC2)cc1	50*	22	11	39	4
COc1ccc(N(CN2C(=O)C3CC=CCC3C2=O)C(=O)c2ccco2)cc1 (centres undefined)	1	14	-6	-7	1
Cc1ccsc1CNC(=O)c1c(-c2ccccc2)noc1C	-8	1	-12	42*	-17
Cc1cc(=O)oc2cc(NC(=O)CC3(CC(=O)O)CCCC3)ccc12	-4	-1	-306	52*	0
O=C(CNCC1CCCO1)N1CCCc2ccccc21 (centres undefined)	15	9	-1	52*	6
Cc1onc(-c2ccccc2Cl)c1C(=O)NC(=S)Nc1ccc(C(C)(C)C)cc1	-3	5	8	1	1
Cc1cccc(-n2c(CCCN3C(=O)c4ccccc4C3=O)nc3ccccc3c2=O)n1	30	-8	-2	152*	0
Cc1ccccc1NC(=O)Nc1ccccc1Br	47*	16	21	22	17
CCOc1ccc(NC(=S)NCCCc2ccccc2)cc1	-4	9	-7	2	-2
CCc1nnc(NS(=O)(=O)c2ccc(NC(=S)NC(=O)c3ccccc3)cc2)s1	-10	9	23	-19	9
SMILES	Thrombin inh	FXIIa inh 1536	Calpain2 inh	hK5 inh	FXIa inh
O=C(Cc1ccccc1Cl)Nc1cccc(S(=O)(=O)N2CCOCC2)c1	-6	-2	-2	-9	-4
c1ccc2c(C3=NNC(=NC4CC4)SC3)c[nH]c2c1	-10	6	27	-17	4
Cn1nc(C(F)(F)F)c(-c2ccccc2)c1NC(=O)CCC(=O)O	31	30	5	43*	27
COc1ccc(N2CC(C(=O)Nc3ncccc3C)CC2=O)cc1 (centres undefined)	16	16	10	63*	12
O=C(NCc1ccccc1)C1=C[C@H](c2coc3ccccc3c2=O)C[C@H](OCCCCO)O1	0	7	6	3	2
COc1ccc(OC)c(/C=N/Nc2cc(C)nc(N3CCOCC3)n2)c1	13	40*	0	58*	34
Cc1cc(C(C)(C)C)oc1C(=O)N(CC(=O)NC1CCCC1)Cc1ccccc1Cl	-5	13	50*	-19	-3
Cc1nc(N2CCN(Cc3ccccc3)CC2)nc2c1C(=O)CC(c1ccco1)C2 (centres undefined)	1	17	24	-12	3
O=C(NN=C1c2ccccc2-c2ccccc21)c1cccc(Br)c1	32	-6	-8	1	-4
Clc1ccccc1OCc1nc(-c2ccccn2)no1	2	1	-25	48*	3
C[C@@]12CCC=C[C@H]1[C@H](c1ccc(F)c(/C=C/c3ccccc3)c1)N(Cc1ccccc1)C2=O	2	6	-10	0	-2
CC(=O)c1ccc(NC(=O)COC(=O)c2nc(Cl)ccc2Cl)cc1	4	13	-26	3	-1
CCN1CCN(C(=O)Nc2ccccc2OC)CC1	31	11	29	83*	4
COc1cccc2sc(/N=C/N(C)C)nc12	22	46*	15	35	24
O=C(NC1CCN(C(=O)c2cccs2)CC1)c1ccccc1	-4	2	-19	10	1
O=C(O)/C=C/C(=O)Nc1ccc(N2CCOCC2)nc1N1CCOCC1	-1	10	9	11	6
O=[N+]([O-])c1ccc(S(=O)(=O)NCCc2ccncc2)cc1	2	8	5	1	0
CCn1cc(C(=O)NCc2ccc3c(c2)OCO3)c(=O)c2cc(S(=O)(=O)N(C)C)ccc21	55*	12	-2	-10	5
C/C(Cc1ccccc1)=N\NC(=O)CNC(=O)/C=C\c1ccccc1	10	24	8	113*	51*
CC(O)CN=c1cc(-c2ccccc2)oc2ccc(Cl)cc12 (centres undefined)	15	16	21	68*	-4
CC(CO)(CO)NCc1ccc(-c2ccccc2)cc1	46*	18	19	40	1
CCCc1nc(SCC(=O)c2ccccc2)c2c(=O)n(C)c(=O)n(C)c2n1	2	12	53*	-5	3
O=[N+]([O-])c1cc(C(F)(F)F)ccc1NCCc1c[nH]c2ccc(O)cc12	-8	3	52*	-4	-3
O=S(=O)(Nc1nc(-c2sccc2Cl)cs1)c1cc(Cl)ccc1Cl	4	15	54*	-13	7
Cc1cnc(NC(=O)c2sc(Nc3ccccc3)nc2N)o1	-2	5	18	3	2
SMILES	Thrombin inh	FXIIa inh 1536	Calpain2 inh	hK5 inh	FXIa inh
O=C(Cc1ccccc1)NS(=O)(=O)c1ccc(N=NN2CCOCC2)cc1	-8	2	-16	-2	-6
CCCNC(=O)c1cccc(Cn2cc(Br)c([N+](=O)[O-])n2)c1	11	39	31	41*	9
N#CC1=C(N)NC(SCc2ccc(Br)cc2)=C(C#N)C12CCCCC2	3	16	24	-9	11
CCC(Sc1nc2sc(C(=O)OC)c(C)c2c(=O)n1N)C(=O)NCC1CCCO1 (centres undefined)	18	29	1	43*	14
CSc1ccccc1NC(=O)COc1ccccc1C	-4	4	69*	-2	-5
CCCCCn1c(=O)c(C(=O)OCC)c(O)c2ccccc21	-8	4	-10	-2	-6
CCCCNC(=O)c1cc2cc(CC)ccc2[nH]1	-6	7	-67	4	0
